Experimental data from publication PMC3523546 (Journal of Medicinal Chemistry, 2012).
Square brackets hold non-standard residues; d marks the D form. Peptide text beside a SMILES is read from it. * marks the point of attachment. FITC = O=C1OC2(c3ccc(O)cc3Oc3cc(O)ccc32)c2ccc(NC(=S)*)cc21; βAla = NCCC(=O)O

Legend:
[1] = test system: DU145 cells; assay: MTT proliferation assay, DU145; assay type: cell-based; conditions: 72 h
Procedure, shortened: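 DU145 cells seeded at 1500 per well in RPMI 1640 with 5% FBS. After 24 h, medium changed and peptide added for 72 h. MTT added (1 mg/mL final) for 4 h, then formazan dissolved in 2-propanol–HCl. Metabolic activity normalised to vehicle (bidistilled water, 0.1% DMSO). IC50 from curve fitting; tabulated IC50 are means of five independent experiments.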

[2] = test system: LNCaP cells; assay: MTT proliferation assay, LNCaP; assay type: cell-based; conditions: 72 h
Procedure, shortened: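 LNCaP cells seeded at 2500 per well on poly-lysine-coated plates in RPMI 1640 with 10% FBS. Medium changed after 24 h, then peptide exposure for 72 h. MTT (1 mg/mL final) incubated 4 h; formazan dissolved in 2-propanol–HCl. Signal normalised to vehicle-treated cells (water, 0.1% DMSO).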

[3] = test system: LNCaP cells; assay: Cell cycle analysis; assay type: cell-based; conditions: 200 μM, 96 h
Procedure, shortened: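 LNCaP cells (4 × 10^5 per 10 cm dish) grown 24 h untreated, then given vehicle (0.1% DMSO) or 100 or 200 μM peptide in 10% FBS medium for 96 h, with medium changed every 24 h. Cells trypsinised, fixed in ice-cold ethanol (30 min, room temperature), and stained with propidium iodide plus RNaseA in HEPES pH 7.2 buffer. Flow cytometry: ≥10000 gated singlets. Phase percentages taken from living cells. Three experiments in duplicate; unpaired two-tailed t test.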

[4] = test system: amino-peptidases; assay: Stability of the peptide to amino-peptidases; assay type: in vitro ADME; conditions: N-terminal Leu replaced by DLeu, versus ML-peptide; unpublished data
[5] = test system: DU145 cells; assay: Cellular uptake of FITC peptides by FACS; assay type: cell-based; conditions: for geometric mean of the distribution (GeoMean), range over both wash conditions: DU145, 10 μM FITC peptide, 1 h, FACS
Procedure, shortened: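 DU145 cells (4 × 10^5) incubated 1 h in serum-free RPMI with 10 μM FITC-labelled peptide, then pelleted. Pellets washed twice with 0.05% trypsin, 5 min at 37 °C, to strip membrane-bound label. Propidium iodide (10 μg/mL, 2 min) excluded membrane-damaged cells. At least 10000 events acquired per sample, excluding clumps and debris. Uptake reported as geometric mean fluorescence.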

[6] = target: T1, P6 Lys hexapeptide inhibitor; assay: enzyme inhibition assay
T1 chain: KLRVKR

[7] = target: T2, P6 Arg hexapeptide inhibitor; assay: enzyme inhibition assay
T2 chain: RLRVKR

[8] = target: T3, PC7 prodomain prodomain (Homo sapiens, UniProt Q16549); assay: enzyme inhibition assay
T3 chain: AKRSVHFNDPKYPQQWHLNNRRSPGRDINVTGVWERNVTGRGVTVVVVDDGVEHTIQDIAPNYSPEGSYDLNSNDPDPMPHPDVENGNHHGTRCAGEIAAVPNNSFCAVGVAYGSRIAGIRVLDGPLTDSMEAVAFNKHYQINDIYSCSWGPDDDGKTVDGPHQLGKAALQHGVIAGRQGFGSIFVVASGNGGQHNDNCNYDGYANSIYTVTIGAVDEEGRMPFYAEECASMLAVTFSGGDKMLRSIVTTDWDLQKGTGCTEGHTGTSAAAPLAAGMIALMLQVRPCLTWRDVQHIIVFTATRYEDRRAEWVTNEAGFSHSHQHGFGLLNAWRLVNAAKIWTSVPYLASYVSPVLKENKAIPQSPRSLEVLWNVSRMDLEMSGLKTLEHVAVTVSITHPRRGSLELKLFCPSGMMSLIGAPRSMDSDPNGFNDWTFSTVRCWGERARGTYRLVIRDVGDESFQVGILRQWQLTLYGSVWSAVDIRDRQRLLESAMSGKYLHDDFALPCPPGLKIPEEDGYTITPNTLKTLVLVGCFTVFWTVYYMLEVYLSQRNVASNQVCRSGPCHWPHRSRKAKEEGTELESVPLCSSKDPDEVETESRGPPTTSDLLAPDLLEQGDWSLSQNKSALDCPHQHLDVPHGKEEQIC

[9] = target: T4, P6 Leu hexapeptide inhibitor; assay: enzyme inhibition assay
T4 chain: LLRVKR

Q: `CC(=O)N[C@@H](CCCNC(=N)N)C(=O)N[C@@H](C)C(=O)N[C@@H](CCCNC(=N)N)C(=O)N[C@@H](CCCNC(=N)N)C(=O)N[C@@H](CCCNC(=N)N)C(=O)N[C@@H](CCCCN)C(=O)N[C@@H](CCCCN)C(=O)N[C@@H](CCCNC(=N)N)C(=O)N[C@H](C(N)=O)[C@@H](C)O` [reference compound] was tested. Which “inhibition of proliferation” value [1] did it give?
A: The value was “no antiproliferative effects”.

Q: And the “inhibition of proliferation” value [2]?
A: Its value is “no antiproliferative effects”.

Q: With `CC(=O)N[C@H](CC(C)C)C(=O)N[C@@H](CC(C)C)C(=O)N[C@@H](CC(C)C)C(=O)N[C@@H](CC(C)C)C(=O)N[C@@H](CCCNC(=N)N)C(=O)N[C@H](C(=O)N[C@@H](CCCCN)C(=O)N[C@@H](CCCNC(=N)N)C(N)=O)C(C)C` [Ac-[DLeu]LLLRVKR-NH2] as the molecule, how does the “increase in the G0/G1 population” value [3] read?
A: The value was 10%.

Q: What about the “stability of the peptide to amino-peptidases” value [4] of the same molecule?
A: The value was “improved stability”.

Q: Which results are given for “FITC-C8-LLLLRVKR-NH2 ({FITC-C8}-LLLLRVKR-NH2)”?
A: geometric mean of the distribution (GeoMean), range over both wash conditions [5]: 260.08–261.95; GeoMean compared to the control FITC-β-Ala-ML-peptide ([5]; DU145, FACS): 5 fold

Q: For “FITC-[β-Ala]-LLLLRVKR-NH2 ({FITC-βAla}-LLLLRVKR-NH2)”, which “geometric mean of the distribution (GeoMean), range over both wash conditions” value [5] is on record?
A: The value was 48.90–52.82.

Q: How did the “inhibition of proliferation” value [1] turn out when `CC(=O)N[C@@H](CC(C)C)C(=O)N[C@@H](CC(C)C)C(=O)N[C@@H](CC(C)C)C(=O)N[C@@H](CC(C)C)C(=O)N[C@@H](CCCNC(=N)N)C(=O)N[C@H](C(=O)N[C@@H](CCCCN)C(=O)N[C@H](CCCNC(=N)N)C(N)=O)C(C)C` [Ac-LLLLRVK[DArg]-NH2] (Ac-LLLLRVK[dR]-NH2) was run?
A: The value was “poor proliferation inhibitor”.

Q: And the “inhibition of proliferation” value [2]?
A: Its value is “poor proliferation inhibitor”.

B1: PACE4 (protein)
chain: QVRSDPQALYFNDPIWSNMWYLHCGDKNSRCRSEMNVQAAWKRGYTGKNVVVTILDDGIERNHPDLAPNYDSYASYDVNGNDYDPSPRYDASNENKHGTRCAGEVAASANNSYCIVGIAYNAKIGGIRMLDGDVTDVVEAKSLGIRPNYIDIYSASWGPDDDGKTVDGPGRLAKQAFEYGIKKGRQGLGSIFVWASGNGGREGDYCSCDGYTNSIYTISVSSATENGYKPWYLEECASTLATTYSSGAFYERKIVTTDLRQRCTDGHTGTSVSAPMVAGIIALALEANSQLTWRDVQHLLVKTSRPAHLKASDWKVNGAGHKVSHFYGFGLVDAEALVVEAKKWTAVPSQHMCVAASDKRPRSIPLVQVLRTTALTSACAEHSDQRVVYLEHVVVRTSISHPRRGDLQIYLVSPSGTKSQLLAKRLLDLSNEGFTNWEFMTVHCWGEKAEGQWTLEIQDLPSQVRNPEKQGKLKEWSLILYGTAEHPYHTFSAHQSRSRMLELSAPELEPPKAALSPSQVEVPEDEEDYTAQSTPGSANILQTSVCHPECGDKGCDGPNADQCLNCVHFSLGSVKTSRKCVSVCPLGYFGDTAARRCRRCHKGCETCSSRAATQCLSCRRGFYHHQEMNTCVTLCPAGFYADESQKNCLKCHPSCKKCVDEPEKCTVCKEGFSLARGSCIPDCEPGTYFDSELIRCGECHHTCGTCVGPGREECIHCAKNFHFHDWKCVPACGEGFYPEEMPGLPHKVCRRCDENCLSCAGSSRNCSRCKTGFTQLGTSCITNHTCSNADETFCEMVKSNRLCERKLFIQFCCRTCLLAG
Q: For B1, which Ki [6] is on record?
A: The Ki was 37 nM.

Q: What about the Ki [7] of the same molecule?
A: The Ki was 40 nM.

Q: What about the Ki [8] of the same molecule?
A: Its Ki is 0.34 nM.

Q: What about the Ki [9] of the same molecule?
A: Its Ki is 49 nM.
